Results on nine compounds are retold here after ChEMBL document CHEMBL4020830, “Design, Synthesis, and Evaluation of a Novel Series of Indole Sulfonamide Peroxisome Proliferator Activated Receptor (PPAR) α/γ/δ Triple Activators: Discovery of Lanifibranor, a New Antifibrotic Clinical Candidate” (J Med Chem, 2018).

In general, EC50 refers to the concentration at which the effect is half-maximal. A word on the Cmax: it is the maximum level reached in the sampled fluid or tissue. For orientation: Tmax means the time from dosing to the highest level. As usually defined, the AUC(0-inf) is total exposure, with the tail of the curve extrapolated. The term Papp A→B denotes how fast a substance crosses the layer from the apical side. Usually Papp stands for the rate of passage across a membrane or cell layer, normalised by area and donor concentration. Usually efflux ratio stands for the permeability from basolateral to apical divided by that in the opposite direction, in the common usage. In general, solubility refers to the dissolved amount per volume that the medium holds.

For data set [1], the target named is T1, Peroxisome proliferator-activated receptor alpha (Homo sapiens, UniProt Q07869).
T1 sequence (Q07869 whole entry): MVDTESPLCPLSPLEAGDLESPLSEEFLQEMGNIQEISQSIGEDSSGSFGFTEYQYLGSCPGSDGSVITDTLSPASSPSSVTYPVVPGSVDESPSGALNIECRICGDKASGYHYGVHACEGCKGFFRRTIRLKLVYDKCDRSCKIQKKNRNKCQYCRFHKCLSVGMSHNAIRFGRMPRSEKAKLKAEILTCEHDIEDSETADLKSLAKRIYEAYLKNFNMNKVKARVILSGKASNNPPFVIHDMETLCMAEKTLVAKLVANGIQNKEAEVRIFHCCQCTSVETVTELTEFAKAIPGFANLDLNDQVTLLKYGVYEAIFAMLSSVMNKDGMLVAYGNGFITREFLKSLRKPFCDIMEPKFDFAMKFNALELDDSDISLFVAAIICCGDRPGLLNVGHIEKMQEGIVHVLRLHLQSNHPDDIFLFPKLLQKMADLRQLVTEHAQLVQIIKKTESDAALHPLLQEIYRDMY
Nature of the data set: Transactivation of human GAL4-fused PPARalpha LBD expressed in African green monkey COS7 cells co-expressing 5Gal4 pGL3 TK Luc after overnight incubation by luciferase reporter gene assay. It is filed as cell-based. The procedure, abridged:
(§1)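 Cell-based Gal-4 transactivation assay in COS-7 cells transfected with PPARα, PPARδ or PPARγ ligand-binding domain. EC50 and Emax were derived, with Emax as maximum activation in percent of control. EC50s are means of at least two independent experiments performed in triplicate.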

Data set [2] deals with T2, Peroxisome proliferator-activated receptor alpha (Homo sapiens) (UniProt Q07869).
T2 sequence (whole entry): T1 sequence (Q07869 whole entry)
The experiment in a line: Transactivation of human GAL4-fused PPARalpha LBD expressed in African green monkey COS7 cells co-expressing 5Gal4 pGL3 TK Luc after overnight incubation by luciferase reporter gene assay relative to fenofibric acid. The class given is cell-based. The procedure, abridged:
as §1
Background: A reporter such as luciferase makes a cellular process visible.

The target of data set [3] is T3, Peroxisome proliferator-activated receptor delta (Homo sapiens, UniProt Q03181).
T3 sequence (Q03181 whole entry): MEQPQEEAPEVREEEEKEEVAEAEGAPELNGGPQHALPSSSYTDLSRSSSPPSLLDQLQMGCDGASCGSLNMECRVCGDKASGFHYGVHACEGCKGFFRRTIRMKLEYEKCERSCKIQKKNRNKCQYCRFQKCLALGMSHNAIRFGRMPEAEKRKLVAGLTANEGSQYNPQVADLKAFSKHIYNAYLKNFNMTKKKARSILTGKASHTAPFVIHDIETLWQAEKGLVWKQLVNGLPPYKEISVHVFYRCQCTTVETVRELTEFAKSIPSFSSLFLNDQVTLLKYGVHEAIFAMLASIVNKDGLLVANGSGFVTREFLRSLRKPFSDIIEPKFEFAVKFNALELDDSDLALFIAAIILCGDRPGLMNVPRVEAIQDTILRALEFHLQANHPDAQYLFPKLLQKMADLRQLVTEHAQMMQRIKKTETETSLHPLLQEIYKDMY
The experiment in a line: Transactivation of human GAL4-fused PPARdelta LBD expressed in African green monkey COS7 cells co-expressing 5Gal4 pGL3 TK Luc after overnight incubation by luciferase reporter gene assay. The class given is cell-based. The procedure, abridged:
as §1

Data set [4] deals with T4, Peroxisome proliferator-activated receptor delta (Homo sapiens) (UniProt Q03181).
T4 sequence (whole entry): T3 sequence (Q03181 whole entry)
Nature of the data set: Transactivation of human GAL4-fused PPARdelta LBD expressed in African green monkey COS7 cells co-expressing 5Gal4 pGL3 TK Luc after overnight incubation by luciferase reporter gene assay relative to GW501516. It is filed as cell-based. In short, it runs like this: as §1

Data set [5] addresses T5, Peroxisome proliferator-activated receptor gamma (Homo sapiens, UniProt P37231).
T5 sequence (P37231 whole entry): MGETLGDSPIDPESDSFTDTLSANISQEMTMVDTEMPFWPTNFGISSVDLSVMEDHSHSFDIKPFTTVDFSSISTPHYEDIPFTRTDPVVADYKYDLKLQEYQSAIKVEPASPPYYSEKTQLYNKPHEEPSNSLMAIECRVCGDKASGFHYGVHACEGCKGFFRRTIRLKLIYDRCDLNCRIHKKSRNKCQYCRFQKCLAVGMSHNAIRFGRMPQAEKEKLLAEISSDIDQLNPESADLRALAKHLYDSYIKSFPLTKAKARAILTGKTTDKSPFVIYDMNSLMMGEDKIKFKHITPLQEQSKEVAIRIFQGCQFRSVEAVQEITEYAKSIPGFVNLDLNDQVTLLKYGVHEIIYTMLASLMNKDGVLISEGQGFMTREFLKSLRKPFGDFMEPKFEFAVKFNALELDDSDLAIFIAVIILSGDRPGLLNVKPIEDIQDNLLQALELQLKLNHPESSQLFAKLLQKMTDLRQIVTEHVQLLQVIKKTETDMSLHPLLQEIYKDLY
The experiment in a line: Transactivation of human GAL4-fused PPARgamma LBD expressed in African green monkey COS7 cells co-expressing 5Gal4 pGL3 TK Luc after overnight incubation by luciferase reporter gene assay. It is filed as cell-based. The procedure, abridged:
as §1

Data set [6] deals with T6, Peroxisome proliferator-activated receptor gamma (Homo sapiens) (UniProt P37231).
T6 sequence (whole entry): T5 sequence (P37231 whole entry)
Nature of the data set: Transactivation of human GAL4-fused PPARgamma LBD expressed in African green monkey COS7 cells co-expressing 5Gal4 pGL3 TK Luc after overnight incubation by luciferase reporter gene assay relative to rosiglitazone. It is filed as cell-based. In short, it runs like this:
as §1

Data set [7] can be described thus: Cmax in C57Bl6 mouse at 10 mg/kg, po administered as single oral dose. The class given is ADME, organism-based. The note with it: in vivo. The procedure, abridged: (§2)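 Single oral dose of 10 mg/kg in methyl cellulose vehicle given to C57Bl6 mice. Plasma was sampled over a 24 h period. […]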

A short description of data set [8]: Tmax in C57Bl6 mouse at 10 mg/kg, po administered as single oral dose. The class given is ADME, organism-based. The note with it: in vivo. The procedure, abridged: as §2
Data set [9] is described as follows: AUC (infinity) in C57Bl6 mouse at 10 mg/kg, po administered as single oral dose. The class given is ADME, organism-based. The note with it: in vivo. In short, it runs like this: as §2
In data set [10] the test system is Rattus norvegicus. The experiment in a line: Toxicity in Sprague-Dawley rat assessed as increase in heart weight at 30 mg/kg for 6 weeks. The note with it: in vivo, 1008 h. The class given is organism-based.
Data set [11] concerns Rattus norvegicus. The experiment in a line: Toxicity in Sprague-Dawley rat assessed as reduction in hematocrit level at 10 mg/kg for 4 weeks. The class given is organism-based. The note with it: in vivo, 672 h.
The test system of data set [12] is Rattus norvegicus. Nature of the data set: Toxicity in Sprague-Dawley rat assessed as increase in plasma volume at 10 mg/kg for 4 weeks by evans blue dye based assay. The class given is organism-based. The note with it: in vivo, 672 h.
Data set [13] concerns Rattus norvegicus. Nature of the data set: Toxicity in Sprague-Dawley rat assessed as increase in heart weight at 10 mg/kg for 6 weeks. It is filed as organism-based. The note with it: in vivo, 1008 h.
Data set [14] relates to Rattus norvegicus. The experiment in a line: Toxicity in Sprague-Dawley rat assessed as reduction in hematocrit level at 100 mg/kg for 4 weeks. The class given is organism-based. The note with it: in vivo, 672 h. In short, it runs like this: (§3)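 Sprague-Dawley rats were treated at 100 and 1000 mg/kg. Hematocrit and plasma volume were assessed after 4 weeks of treatment and heart weight after 6 weeks. Each was compared with the control group by one-way ANOVA followed by Dunnett's test.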

For data set [15], the system named is Rattus norvegicus. The experiment in a line: Toxicity in Sprague-Dawley rat assessed as increase in plasma volume at 100 mg/kg for 4 weeks by evans blue dye based assay. The note with it: in vivo, 672 h. The class given is organism-based. The procedure, abridged: as §3
In data set [16] the test system is Rattus norvegicus. The experiment in a line: Toxicity in Sprague-Dawley rat assessed as increase in heart weight at 100 mg/kg for 6 weeks. The note with it: in vivo, 1008 h. It is filed as organism-based. In short, it runs like this: as §3
A short description of data set [17]: Apparent permeability from apical to basolateral side in human Caco2 cells at 10 uM after 2 hrs by LC-MS/MS analysis. The note with it: Caco-2. The class given is ADME, cell-based, Caco-2.
Data set [18] in a line: Apparent permeability from basolateral to apical side in human Caco2 cells at 10 uM after 2 hrs by LC-MS/MS analysis. It is filed as ADME, cell-based, Caco-2. The note with it: caco-2, 2 h, 10 µM. Background: Caco-2 monolayers are a common model of the intestinal barrier.
Data set [19] can be described thus: Efflux ratio of apparent permeability in human Caco2 cells at 10 uM after 2 hrs by LC-MS/MS analysis. It is filed as ADME, cell-based, Caco-2. The note with it: Caco-2.
Data set [20] is described as follows: Aqueous solubility in fasted state simulated intestinal fluid. It is filed as physicochemical.

Values after ≈ are worked out from the molar mass of the structure shown.

Consider `O=C(O)CCCc1cc2cc(Cl)ccc2n1S(=O)(=O)c1ccccc1`, for which the EC50 in [1] stood at 956 nM; in data set [3] it was 645 nM; in [5], 284 nM. Besides, the Emax in data set [2] turned out to be 51%; in data set [4], 46%; in [6], 46%. The compound further gave a Cmax in data set [7] of 11800 ng/mL. In data set [8], the Tmax was 1 h. In data set [9], this compound returned an AUC(0-inf) of 51100 ng·h/mL.
Take `CN(CCOc1ccc(CC2SC(=O)NC2=O)cc1)c1ccccn1` (centres undefined) [ROSIGLITAZONE]: in the data set on Rattus norvegicus [10], the Activity entry is “Toxic”.
In the case of `CCO[C@@H](Cc1ccc(OCCc2ccc(OS(C)(=O)=O)cc2)cc1)C(=O)O` [TESAGLITAZAR], the Activity result with Rattus norvegicus [11], in the data set on Rattus norvegicus [12] and with Rattus norvegicus [13] was “Toxic” each time.
For the compound `COc1ccc(OC(=O)N(CC(=O)O)Cc2ccc(OCCc3nc(-c4ccccc4)oc3C)cc2)cc1` [MURAGLITAZAR], the Activity entry in the data set with Rattus norvegicus [14], in the data set on Rattus norvegicus [15] and in the data set on Rattus norvegicus [16] was “Toxic” each time.
On to `CC(=O)CC(c1ccccc1)c1c(O)c2ccccc2oc1=O` (centres undefined) [WARFARIN], for which the Papp A→B at 2 h, 10 µM in data set [17] worked out at 39.8 ×10⁻⁶ cm/s. Besides, the Papp in [18] was found to be 0.7 ×10⁻⁶ cm/s. Besides, in data set [19], the efflux ratio at 2 h, 10 µM was determined as 0.02. In data set [20], this compound displayed a solubility of 56 µM (≈ 17.3 µg/mL).
Turning to `O=C(O)CCCc1cc2cc(C(F)(F)F)ccc2n1S(=O)(=O)c1ccccc1`, the EC50 is 1200 nM in [1], more than 5000 nM in data set [3] and 417 nM in [5]. The Emax is 48% in data set [2], 49% in data set [4] and 50% in [6].
For `Nc1nc2ccc(S(=O)(=O)n3c(CCCC(=O)O)cc4cc(Cl)ccc43)cc2s1`, the EC50 in data set [1] turned out to be 1260 nM; in [3], 919 nM; in data set [5], 41 nM. Besides, the Emax amounted to 57% in data set [2], 82% in data set [4] and 74% in [6].
For the compound `O=C(O)CCCc1cc2cc(Cl)ccc2n1S(=O)(=O)c1ccc2c(c1)OCO2`, the figures for the EC50 in data set [1], in data set [3] and in data set [5] were 790 nM, 977 nM and 71 nM, respectively. Also, the Emax was 77% in data set [2], 43% in [4] and 45% in [6].
Turning to `Cc1ccc2c(c1)cc(CCCC(=O)O)n2S(=O)(=O)c1ccccc1`, the EC50 in data set [1] is 1300 nM; in data set [3], more than 5000 nM; in [5] it was 284 nM. In addition, the Emax in [2] was determined as 46%; in [4], 45%; in [6], 38%.
